# Reference: ChEMBL document CHEMBL1154182 (J Med Chem, 2009)
# Numbered stars: 1 amine (or outer) side, 2 acyl side, 3 side chain; on linkers, the order of the positions; unused ones are H or OH. Bridge positions count the residues as written; N and C are the ends. Square brackets hold non-standard residues; d marks the D form. Peptide text beside a SMILES is read from it. 1Nal = N[C@@H](Cc1cccc2ccccc12)C(=O)O; 2Nal = N[C@@H](Cc1ccc2ccccc2c1)C(=O)O; CH2 = C([*:1])[*:2]
# What was measured:
# [1] = target: Delta-type opioid receptor (Rattus norvegicus) (UniProt P33533); conditions: C6, 1 uM
# Mu-type opioid receptor [2] = target: T1, Mu-type opioid receptor (Rattus norvegicus, UniProt P33535); assay: Displacement of [3H]diprenorphine from rat mu opioid receptor expressed in rat C6 cells after 1 hr by liquid scintillation counting; type: cell-based
# In short: (§1)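 Membranes from C6 glioma cells stably expressing rat MOR or DOR, or CHO cells expressing human KOR (10-20 μg protein), incubated with 0.2 nM [3H]diprenorphine and increasing peptide concentrations in 50 mM Tris-HCl pH 7.4 for 1 h at 25 °C. Filtered and counted by scintillation. Nonspecific binding defined with 10 μM naloxone.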
# [3] = target: T2, Delta-type opioid receptor (Rattus norvegicus, UniProt P33533); assay: Displacement of [3H]diprenorphine from rat delta opioid receptor expressed in rat C6 cells after 1 hr by liquid scintillation counting; type: cell-based
# In short: as §1
# [4] = target: T3, Kappa-type opioid receptor (Homo sapiens, UniProt P41145); assay: Displacement of [3H]diprenorphine from human kappa opioid receptor expressed in CHO cells after 1 hr by liquid scintillation counting; type: cell-based
# In short: as §1
# [5] = target: Mu-type opioid receptor (Rattus norvegicus) (UniProt P33535); assay: Agonist activity at rat mu opioid receptor expressed in rat C6 cells assessed as stimulation of [35S]GTPgammaS binding at 10 uM after 1 hr by liquid scintillation counting relative to DAMGO; type: functional, cell-based
# In short: (§2)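 Membranes (20-30 μg protein) from C6-MOR, C6-DOR or CHO-KOR cells incubated 1 h at 25 °C in 50 mM Tris-HCl pH 7.4, 100 mM NaCl, 5 mM MgCl2 with 0.1 nM [35S]GTPγS, 100 μM GDP and peptide at 0.001-10000 nM or 10 μM. Filtered and counted.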
# [6] = target: Delta-type opioid receptor (Rattus norvegicus) (UniProt P33533); assay: Agonist activity at rat delta opioid receptor expressed in rat C6 cells assessed as stimulation of [35S]GTPgammaS binding at 10 uM after 1 hr by liquid scintillation counting relative to SNC80; type: functional, cell-based
# In short: as §2
# [7] = target: T3, Kappa-type opioid receptor; assay: Agonist activity at human kappa opioid receptor expressed in CHO cells assessed as stimulation of [35S]GTPgammaS binding at 10 uM after 1 hr by liquid scintillation counting relative to U69593; type: functional, cell-based
# In short: as §2
# Mu-type opioid receptor [8] = target: T1, Mu-type opioid receptor; assay: Agonist activity at rat mu opioid receptor expressed in rat C6 cells assessed as stimulation of [35S]GTPgammaS binding after 1 hr by liquid scintillation counting; type: functional, cell-based
# In short: as §2
# [9] = target: T3, Kappa-type opioid receptor; assay: Agonist activity at human kappa opioid receptor expressed in CHO cells assessed as stimulation of [35S]GTPgammaS binding after 1 hr by liquid scintillation counting; type: functional, cell-based
# In short: as §2
# [10] = target: T2, Delta-type opioid receptor; assay: Binding affinity to rat delta opioid receptor expressed in rat C6 cells; type: cell-based
# In short: as §1
# [11] = target: T2, Delta-type opioid receptor; assay: Agonist activity at rat delta opioid receptor expressed in rat C6 cells assessed as inhibition of forskolin-stimulated cAMP production after 30 mins by radioimmunoassay
# [12] = target: Delta-type opioid receptor (Rattus norvegicus) (UniProt P33533); conditions: C6, 1 uM; remark: listed apart in the source
# [13] = target: Delta-type opioid receptor (Rattus norvegicus) (UniProt P33533); assay: Ratio of compound Ki to 5R,8S,11S,14S)-14-((S)-2-amino-3-(4-hydroxyphenyl)propanamido)-8,11-dibenzyl-7,10,13-trioxo-1,3-dithia-6,9,12-triazacyclopentadecane-5-carboxamide Ki for rat delta opioid receptor expressed in rat C6 cells; type: cell-based
# [14] = target: T3, Kappa-type opioid receptor; assay: Ratio of compound Ki to 5R,8S,11S,14S)-14-((S)-2-amino-3-(4-hydroxyphenyl)propanamido)-8,11-dibenzyl-7,10,13-trioxo-1,3-dithia-6,9,12-triazacyclopentadecane-5-carboxamide Ki for human kappa opioid receptor expressed in CHO cells; type: cell-based
# T3 sequence (P41145 whole entry): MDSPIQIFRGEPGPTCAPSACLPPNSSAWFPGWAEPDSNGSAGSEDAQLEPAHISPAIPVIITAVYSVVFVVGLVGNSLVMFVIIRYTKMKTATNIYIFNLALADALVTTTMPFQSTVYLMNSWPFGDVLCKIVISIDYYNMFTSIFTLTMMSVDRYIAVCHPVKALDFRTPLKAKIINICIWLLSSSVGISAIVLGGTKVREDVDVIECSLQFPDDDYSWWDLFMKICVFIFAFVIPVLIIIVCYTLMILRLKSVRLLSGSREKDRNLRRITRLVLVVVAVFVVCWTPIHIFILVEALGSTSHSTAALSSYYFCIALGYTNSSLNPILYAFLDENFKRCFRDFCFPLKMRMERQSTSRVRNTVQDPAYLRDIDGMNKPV
# Chain of Mu-type opioid receptor (Rattus norvegicus) (P33535 whole entry): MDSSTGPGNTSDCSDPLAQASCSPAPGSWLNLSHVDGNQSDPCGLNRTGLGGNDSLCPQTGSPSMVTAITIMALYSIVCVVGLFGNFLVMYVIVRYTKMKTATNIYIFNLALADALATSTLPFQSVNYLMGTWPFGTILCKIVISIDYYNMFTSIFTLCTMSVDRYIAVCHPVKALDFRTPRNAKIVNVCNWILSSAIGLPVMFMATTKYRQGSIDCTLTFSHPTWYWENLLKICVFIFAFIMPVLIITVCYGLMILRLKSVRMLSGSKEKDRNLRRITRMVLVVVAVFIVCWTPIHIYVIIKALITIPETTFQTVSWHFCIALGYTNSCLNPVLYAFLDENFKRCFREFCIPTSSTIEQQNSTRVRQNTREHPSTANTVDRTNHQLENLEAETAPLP
# T1 sequence (P33535 whole entry): as above
# T2 sequence (P33533 whole entry): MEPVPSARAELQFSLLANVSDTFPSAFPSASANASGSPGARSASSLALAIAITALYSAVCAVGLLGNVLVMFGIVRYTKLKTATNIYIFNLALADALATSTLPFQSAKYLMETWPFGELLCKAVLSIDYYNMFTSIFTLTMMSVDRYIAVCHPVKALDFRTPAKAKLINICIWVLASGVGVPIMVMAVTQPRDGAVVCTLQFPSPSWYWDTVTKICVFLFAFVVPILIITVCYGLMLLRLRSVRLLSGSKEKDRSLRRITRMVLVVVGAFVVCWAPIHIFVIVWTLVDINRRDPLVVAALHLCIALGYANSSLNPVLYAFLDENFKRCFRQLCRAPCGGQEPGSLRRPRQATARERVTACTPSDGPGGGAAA
# Chain of Delta-type opioid receptor (Rattus norvegicus) (P33533 whole entry): as above
smiles,measurement,setting,value
C=CCN1C[C@H](C)N([C@H](c2ccc(C(=O)N(CC)CC)cc2)c2cccc(OC)c2)C[C@H]1C,inhibition,[1],67%
NC(=O)[C@@H]1CSSC[C@@H](NC(=O)[C@@H](N)Cc2ccc(O)cc2)C(=O)N[C@@H](Cc2ccccc2)C(=O)N[C@@H](Cc2cccc3ccccc23)C(=O)N1 (H-Y[dC]F[1Nal]C-NH2; disulfide 2-5),Ki,Mu-type opioid receptor [2],2.5 nM
same,Ki,[3],7.1 nM
same,Ki,[4],11 nM
same,Efficacy,[5],88%
same,Efficacy,[6],15%
same,Efficacy,[7],100%
NC(=O)[C@@H]1CSCSC[C@@H](NC(=O)[C@@H](N)Cc2ccc(O)cc2)C(=O)N[C@@H](Cc2ccccc2)C(=O)N[C@@H](Cc2cccc3ccccc23)C(=O)N1 (H-Y[dC]F[1Nal]C-NH2; linker 2-5 via CH2),Ki,Mu-type opioid receptor [2],0.61 nM
same,Ki,[3],5.2 nM
same,Ki,[4],6 nM
same,Efficacy,[5],100%
same,Efficacy,[6],22%
same,Efficacy,[7],87%
NC(=O)[C@@H]1CSSC[C@@H](NC(=O)[C@@H](N)Cc2ccc(O)cc2)C(=O)N[C@@H](Cc2ccccc2)C(=O)N[C@@H](Cc2ccc3ccccc3c2)C(=O)N1 (H-Y[dC]F[2Nal]C-NH2; disulfide 2-5),Ki,Mu-type opioid receptor [2],1.2 nM
same,Ki,[3],11 nM
same,Ki,[4],5.9 nM
same,Efficacy,[5],90%
same,Efficacy,[6],2%
same,Efficacy,[7],49%
NC(=O)[C@@H]1CSCSC[C@@H](NC(=O)[C@@H](N)Cc2ccc(O)cc2)C(=O)N[C@@H](Cc2ccccc2)C(=O)N[C@@H](Cc2ccc3ccccc3c2)C(=O)N1 (H-Y[dC]F[2Nal]C-NH2; linker 2-5 via CH2),Ki,Mu-type opioid receptor [2],0.47 nM
same,Ki,[3],0.48 nM
same,Ki,[4],1.3 nM
same,Efficacy,[5],99%
same,Efficacy,[6],7%
same,Efficacy,[7],89%
same,EC50,Mu-type opioid receptor [8],1.2 nM
same,EC50,[9],12 nM
same,Ki,[10],2.1 nM
same,EC50,[11],36 nM
same,inhibition,[1],37%
same,inhibition,[12],55%
NC(=O)[C@@H]1CSSC[C@@H](NC(=O)[C@@H](N)Cc2ccc(O)cc2)C(=O)N[C@@H](Cc2cccc3ccccc23)C(=O)N[C@@H](Cc2ccccc2)C(=O)N1 (H-Y[dC][1Nal]FC-NH2; disulfide 2-5),Ki,Mu-type opioid receptor [2],0.08 nM
same,Ki,[3],34 nM
same,Ki,[4],21 nM
same,Efficacy,[5],33%
same,Efficacy,[6],0%
same,Efficacy,[7],59%
same,Ratio Ki,[13],> 10
NC(=O)[C@@H]1CSCSC[C@@H](NC(=O)[C@@H](N)Cc2ccc(O)cc2)C(=O)N[C@@H](Cc2cccc3ccccc23)C(=O)N[C@@H](Cc2ccccc2)C(=O)N1 (H-Y[dC][1Nal]FC-NH2; linker 2-5 via CH2),Ki,Mu-type opioid receptor [2],0.33 nM
same,Ki,[3],34 nM
same,Ki,[4],5.8 nM
same,Efficacy,[5],91%
same,Efficacy,[6],23%
same,Efficacy,[7],77%
same,Ratio Ki,[13],> 10
NC(=O)[C@@H]1CSSC[C@@H](NC(=O)[C@@H](N)Cc2ccc(O)cc2)C(=O)N[C@@H](Cc2ccc3ccccc3c2)C(=O)N[C@@H](Cc2ccccc2)C(=O)N1 (H-Y[dC][2Nal]FC-NH2; disulfide 2-5),Ki,Mu-type opioid receptor [2],0.72 nM
same,Ki,[3],55 nM
same,Ki,[4],145 nM
same,Efficacy,[5],34%
same,Efficacy,[6],0.7%
same,Efficacy,[7],7.5%
same,Ratio Ki,[13],> 10
same,Ratio Ki,[14],> 10
NC(=O)[C@@H]1CSCSC[C@@H](NC(=O)[C@@H](N)Cc2ccc(O)cc2)C(=O)N[C@@H](Cc2ccc3ccccc3c2)C(=O)N[C@@H](Cc2ccccc2)C(=O)N1 (H-Y[dC][2Nal]FC-NH2; linker 2-5 via CH2),Ki,Mu-type opioid receptor [2],0.47 nM
same,Ki,[3],15 nM
same,Ki,[4],69 nM
same,Efficacy,[5],34%
same,Efficacy,[6],23%
same,Efficacy,[7],35%
same,Ratio Ki,[13],> 10
same,Ratio Ki,[14],> 10
